This is an account of results in ChEMBL document CHEMBL1134340, “GnRH antagonists: a new generation of long acting analogues incorporating p-ureido-phenylalanines at positions 5 and 6” (J Med Chem, 2001).

SMILES strings stand for the structures. Converted amounts (≈) assume the structure as drawn. *1 amine or outer side, *2 acyl side, *3 side chain or, on linkers, in order; H or OH if unused. Where a SMILES comes first, the peptide text is derived from it. [ ]: non-standard residue; d: D form. Phe(4-NH(5-NH2triazol-3-yl)) = Nc1nc(Nc2ccc(C[C@H](N)C(=O)O)cc2)n[nH]1; X1 = Nc1nc(Nc2ccc(C[C@@H](N[*:1])C(=O)[*:2])cc2)n[nH]1; dPhe(4-NHCONH2) = NC(=O)Nc1ccc(C[C@@H](N)C(=O)O)cc1; Phe(4-NHCONH2) = NC(=O)Nc1ccc(C[C@H](N)C(=O)O)cc1; d(hArg(Et2)) = CCN=C(NCC)NCCCC[C@@H](N)C(=O)O; hArg(Et2) = CCN=C(NCC)NCCCC[C@H](N)C(=O)O; dPhe(4-Cl) = N[C@H](Cc1ccc(Cl)cc1)C(=O)O; d2Nal = N[C@H](Cc1ccc2ccccc2c1)C(=O)O; Lys(iPr) = CC(C)NCCCC[C@H](N)C(=O)O; dCit = NC(=O)NCCC[C@@H](N)C(=O)O; d3Pal = N[C@H](Cc1cccnc1)C(=O)O

For assay [1], the species on record is Rattus norvegicus. The assay can be described thus: Compound was tested for histamine release at a concentration of 100 ug/mL. The class given is functional. The procedure, abridged:
(§1)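 Sprague-Dawley rat peritoneal mast cells, Percoll-purified, in heparinized balanced salt solution with albumin, pH 7.2. Cells exposed to compound or vehicle for 2 min at 37 °C. Supernatant histamine measured spectrofluorometrically after o-phthalaldehyde derivatization; pellets lysed for retained histamine. Reported as % of total histamine released, corrected for spontaneous release in vehicle.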

For assay [2], the species on record is Rattus norvegicus. The assay can be described thus: Compound was tested for histamine release at a concentration of 10 ug/mL. The class given is functional. The method in brief: as §1
For assay [3], the species on record is Rattus norvegicus. As to the kind of experiment: Compound was tested for inhibition of Leutenizing hormone release at 48 hours (intermediate duration) in castrated male rat assay. The class given is functional. The procedure, abridged: (§2)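 Male Sprague-Dawley rats (180-200 g), castrated under ether 10 days earlier, 5 per group. 50 µg/rat given sc in 100 µL 40 mM phosphate buffer with 0.1% BSA and 0.6% DMSO; acyline run as internal standard. Tail blood taken predose and at 24, 48, 72, 96 (sometimes 120) h; plasma LH by RIA. Duration classed by >80% LH inhibition at each time.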

The species entered for assay [4] is Rattus norvegicus. The assay can be described thus: Compound was tested for histamine release at a concentration of 30 ug/mL. The class given is functional. The procedure, abridged: as §1
The species named for assay [5] is Rattus norvegicus. The assay can be described thus: Effective dose for histamine release was determined. It counts as functional. The procedure, abridged:
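ED50 for histamine release calculated from % release values across concentrations in rat peritoneal mast cell assay (2 min, 37 °C, o-phthalaldehyde fluorometric read-out, corrected for vehicle release).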

The target of assay [6] is T1, Gonadotropin-releasing hormone receptor (Homo sapiens, UniProt P30968).
T1 sequence (P30968 whole entry): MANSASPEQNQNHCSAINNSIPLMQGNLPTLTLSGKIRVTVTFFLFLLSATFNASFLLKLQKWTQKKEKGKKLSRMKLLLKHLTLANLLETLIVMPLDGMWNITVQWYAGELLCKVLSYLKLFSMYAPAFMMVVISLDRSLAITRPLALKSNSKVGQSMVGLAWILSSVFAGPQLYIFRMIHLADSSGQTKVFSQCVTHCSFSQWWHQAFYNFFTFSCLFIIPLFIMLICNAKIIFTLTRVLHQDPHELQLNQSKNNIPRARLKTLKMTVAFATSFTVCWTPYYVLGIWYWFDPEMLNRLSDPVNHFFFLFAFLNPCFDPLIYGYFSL
The assay can be described thus: Antagonism of human GnHR receptor, determined in a reporter gene assay in HEK293 cells. The class given is functional, cell-based. The method in brief:
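HEK293 cells stably expressing cloned human GnRH receptor plus luciferase reporter under LH alpha subunit promoter, plated 24 h before assay. Compound in 1% DMSO added 10 min at 37 °C, then GnRH at 3 nM final; 5 h incubation, luciferase luminescence read. Six concentrations in duplicate; blank-subtracted cps as % of GnRH control; mean of two determinations.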
(Reporter assays use an easily measured gene product as a stand-in for the process of interest.)

The species entered for assay [7] is Rattus norvegicus. As to the kind of experiment: Compound was tested for inhibition of Leutenizing hormone release at 72 hours (long duration) in castrated male rat assay. It counts as functional. Details: concentration or dose not given beside the values. The method in brief:
as §2

Assay [8] concerns the target T1, Gonadotropin-releasing hormone receptor. As to the kind of experiment: Competitive antagonism of GnRH-induced response in the reporter gene assay. The class given is functional. To be noted: read-out: pA2 (converted). The method in brief:
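Same HEK293 human GnRH receptor luciferase reporter cells. Seven-point GnRH curve (10 µM to 10 pM final) run in duplicate without or with four to five increasing compound concentrations (10 min preincubation, 37 °C), then 5 h and luminescence. GnRH EC50 at each level by four-parameter logistic fit, giving pA2; mean of two determinations in duplicate.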

The species entered for assay [9] is Rattus norvegicus. The assay can be described thus: Compound was tested for histamine release at a concentration of 1 ug/mL. The class given is functional. The procedure, abridged:
as §1

For assay [10], the species on record is Rattus norvegicus. As to the kind of experiment: Compound was tested for histamine release at a concentration of 3 ug/mL. The class given is functional. The procedure, abridged:
as §1

The species named for assay [11] is Rattus norvegicus. As to the kind of experiment: Compound was tested for inhibition of Leutenizing hormone release at 24 hours (very short duration) in castrated male rat assay; NI means no inhibition at 24 hr. It counts as functional, organism-based. The method in brief: as §2
The species entered for assay [12] is Rattus norvegicus. As to the kind of experiment: Compound was tested for histamine release at a concentration of 150 ug/mL. The class given is functional. The procedure, abridged:
as §1

What is called Inhibition is the share of the control response that was lost under treatment. On to `CC(=O)O.CC(=O)O.CC/N=C(\NCC)NCCCC[C@H](NC(=O)[C@H](CC(C)C)NC(=O)[C@@H](CCCCN/C(=N/CC)NCC)NC(=O)[C@H](Cc1ccc(O)cc1)NC(=O)[C@H](CO)NC(=O)[C@@H](Cc1cccnc1)NC(=O)[C@@H](Cc1ccc(Cl)cc1)NC(=O)[C@@H](Cc1ccc2ccccc2c1)NC(C)=O)C(=O)N1CCC[C@H]1C(=O)N[C@H](C)C(N)=O` [GANIRELIX ACETATE] (Ac-[d2Nal][dPhe(4-Cl)][d3Pal]SY[d(hArg(Et2))]L[hArg(Et2)]P[dA]-NH2), for which the HR in [1] stood at 62%; in [2] it was 30%; in assay [4], 57%. Further, the Inhibition in assay [3] is over 80%. Moreover, the ED50 in [5] worked out at 11 µg/mL.
One may read the IC50 as the point on the concentration scale where inhibition reaches its midpoint. In assay [6], `CC(=O)N[C@H](Cc1ccc2ccccc2c1)C(=O)N[C@H](Cc1ccc(Cl)cc1)C(=O)N[C@H](Cc1cccnc1)C(=O)N[C@@H](CO)C(=O)N[C@@H](Cc1ccc(NC(N)=O)cc1)C(=O)N[C@H](Cc1ccc(NC(N)=O)cc1)C(=O)N[C@@H](CC(C)C)C(=O)N[C@@H](CCCCNC(C)C)C(=O)N1CCC[C@H]1C(=O)N[C@H](C)C(N)=O` (Ac-[d2Nal][dPhe(4-Cl)][d3Pal]S[Phe(4-NHCONH2)][dPhe(4-NHCONH2)]L[Lys(iPr)]P[dA]-NH2) displayed an IC50 of 2.8 nM. Moreover, the HR is listed as 153% in [1], under 10% in assay [2] and 75% in assay [4]. In assay [7], this compound displayed an Inhibition of over 80%. Also, the Kb in assay [8] is 1.58 nM.
For the compound `CC(=O)N[C@H](Cc1ccc2ccccc2c1)C(=O)N[C@H](Cc1ccc(Cl)cc1)C(=O)N[C@H](Cc1cccnc1)C(=O)N[C@@H](CO)C(=O)N[C@@H](Cc1ccc(O)cc1)C(=O)N[C@H](CCCNC(N)=O)C(=O)N[C@@H](CC(C)C)C(=O)N[C@@H](CCCNC(=N)N)C(=O)N1CCC[C@H]1C(=O)N[C@H](C)C(N)=O` [CETRORELIX] (Ac-[d2Nal][dPhe(4-Cl)][d3Pal]SY[dCit]LRP[dA]-NH2), half-maximal inhibition in [6] (IC50) required 4.2 nM. For the same compound, the HR amounted to 64% in assay [2], 34% in assay [9] and 5% in [10]. The Inhibition in assay [7] is over 80%. The Kb in assay [8] was 1.26 nM. Further, the ED50 in assay [5] was 1.3 µg/mL (≈ 0.908 µM).
As for `CC(=O)N[C@H](Cc1ccc2ccccc2c1)C(=O)N[C@H](Cc1ccc(Cl)cc1)C(=O)N[C@H](Cc1cccnc1)C(=O)N[C@@H](CO)C(=O)N[C@@H](Cc1ccc(NC(=O)[C@H]2CC(=O)NC(=O)N2)cc1)C(=O)N[C@H](Cc1ccc(CNC(N)=O)cc1)C(=O)N[C@@H](CC(C)C)C(=O)N[C@@H](CCCCNC(C)C)C(=O)N1CCC[C@H]1C(=O)N[C@H](C)C(N)=O`, the Inhibition in assay [3] is over 80%.
For the compound `CC(=O)N[C@H](Cc1ccc2ccccc2c1)C(=O)N[C@H](Cc1ccc(Cl)cc1)C(=O)N[C@H](Cc1cccnc1)C(=O)N[C@@H](CO)C(=O)N[C@@H](CCCCNC(=O)[C@H]1CC(=O)NC(=O)N1)C(=O)N[C@H](CCCCNC(=O)[C@@H]1CC(=O)NC(=O)N1)C(=O)N[C@@H](CC(C)C)C(=O)N[C@@H](CCCCNC(C)C)C(=O)N1CCC[C@H]1C(=O)N[C@H](C)C(N)=O`, in assay [11], the NI result is “no inhibition at 24 hr”.
In the case of `CC(=O)Nc1ccc(C[C@@H](NC(=O)[C@H](CNC(=O)[C@@H]2CC(=O)NC(=O)N2)NC(=O)[C@H](CO)NC(=O)[C@@H](Cc2cccnc2)NC(=O)[C@@H](Cc2ccc(Cl)cc2)NC(=O)[C@@H](Cc2ccc3ccccc3c2)NC(C)=O)C(=O)N[C@@H](CC(C)C)C(=O)N[C@@H](CCCCNC(C)C)C(=O)N2CCC[C@H]2C(=O)N[C@H](C)C(N)=O)cc1`, the NI result in assay [11] is “no inhibition at 24 hr”. Also, the HR in [12] is 96%.
As to `CC(=O)N[C@H](Cc1ccc2ccccc2c1)C(=O)N[C@H](Cc1ccc(Cl)cc1)C(=O)N[C@H](Cc1cccnc1)C(=O)N[C@@H](CO)C(=O)N[C@@H](Cc1ccc(Nc2n[nH]c(N)n2)cc1)C(=O)N[C@H](Cc1ccc(Nc2n[nH]c(N)n2)cc1)C(=O)N[C@@H](CC(C)C)C(=O)N[C@@H](CCCCNC(C)C)C(=O)N1CCC[C@H]1C(=O)N[C@H](C)C(N)=O.CC(=O)O` [PRAZARELIX ACETATE] (Ac-[d2Nal][dPhe(4-Cl)][d3Pal]S[Phe(4-NH(5-NH2triazol-3-yl))][X1]L[Lys(iPr)]P[dA]-NH2), the IC50 in assay [6] was 6.9 nM. The HR in [1] was 93%; in [2] it was 17%; in assay [4], 70%. This compound gave an Inhibition in [7] of over 80%. Besides, the Kb in assay [8] was 1.58 nM. The compound further returned an ED50 in assay [5] of 19 µg/mL.
In the case of `CC(=O)Nc1ccc(C[C@@H](NC(=O)[C@@H](NC(=O)[C@H](CO)NC(=O)[C@@H](Cc2cccnc2)NC(=O)[C@@H](Cc2ccc(Cl)cc2)NC(=O)[C@@H](Cc2ccc3ccccc3c2)NC(C)=O)N(C)C(N)=O)C(=O)N[C@@H](CC(C)C)C(=O)N[C@@H](CCCCNC(C)C)C(=O)N2CCC[C@H]2C(=O)N[C@H](C)C(N)=O)cc1`, the NI result in assay [11] was “no inhibition at 24 hr”.
